Experimental data: ChEMBL document CHEMBL1137696, “Preparation and in vitro evaluation of benzylsulfanyl benzoxazole derivatives as potential antituberculosis agents” (2009)
Values after ≈ are worked out from the molar mass of the structure shown. Active and inactive are the calls of the source. No cut-off for these calls is given here.

What was measured:
L929 = test: Growth inhibition of mouse L929 cells; assay type: functional
Outline: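 Antiproliferative assay on adherent L-929 monolayers exposed to 10 concentrations of compound. Cells were fixed with glutaraldehyde, stained with 0.05% methylene blue for 15 min, washed, and the dye eluted with 0.33 N HCl. OD was read at 630 nm, and GI50 is the concentration giving 50% growth inhibition.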

Mycobacterium kansasii [1] = test: Antimycobacterial activity against Mycobacterium kansasii CNCTC My 235/80 after 7 days by micromethod; assay type: functional; details: CNCTC My 235/80, 168 h
Outline: (§1)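 Micromethod MIC in Šula semisynthetic medium, with compounds added as DMSO solutions at 1000, 500, 250, 125, 62, 32, 16, 8, 4 and 2 µmol/L. Cultures were incubated at 37 °C, and M. kansasii was read at 7, 14 and 21 days. MIC is the lowest concentration at which mycobacterial growth was inhibited. INH served as standard. Strain 6509/96 was a clinical isolate.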

Mycobacterium avium [2] = test: Antimycobacterial activity against Mycobacterium avium CNCTC My 330/88 after 14 days by micromethod; assay type: functional; details: CNCTC My 330/88, 336 h
Outline: (§2)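 MIC by micromethod in Šula semisynthetic medium. Compounds added as DMSO solutions at 1000, 500, 250, 125, 62, 32, 16, 8, 4 and 2 µmol/L. Incubated at 37 °C and read at 14 and 21 days. MIC taken as the lowest concentration that inhibited mycobacterial growth, expressed in µmol/L. INH run as standard. Strains from CNCTC.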

K562 = test: Growth inhibition of human K562 cells; assay type: functional
Outline: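 K-562 suspension cultures in microplates were exposed to 10 concentrations of compound. Each well was diluted 1:50 in CASYTON and counted with a CASY 1 electronic cell analyzer (150 µm aperture), using the mean of three successive 0.4 mL counts. GI50 is the point where the concentration-response curve of cell counts/mL relative to control crosses the 50% line.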

Mycobacterium kansasii [3] = test: Antimycobacterial activity against Mycobacterium kansasii 6509/96 after 21 days by micromethod; assay type: functional; details: 6509/96, 504 h; outline: as §1
Mycobacterium kansasii [4] = test: Antimycobacterial activity against Mycobacterium kansasii CNCTC My 235/80 after 21 days by micromethod; assay type: functional; details: CNCTC My 235/80, 504 h; outline: as §1
Mycobacterium kansasii [5] = test: Antimycobacterial activity against Mycobacterium kansasii CNCTC My 235/80 after 14 days by micromethod; assay type: functional; details: CNCTC My 235/80, 336 h; outline: as §1
HeLa = test: Cytotoxicity against human HeLa cells; assay type: functional
Outline: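 Adherent HeLa monolayers were incubated with 10 concentrations of compound, then glutaraldehyde-fixed and stained with 0.05% methylene blue for 15 min. After gentle washing, the stain was eluted with 0.33 N HCl and absorbance read at 630 nm. CC50 is the concentration causing 50% cytotoxic (lytic) effect.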

Mycobacterium kansasii [6] = test: Antimycobacterial activity against Mycobacterium kansasii 6509/96 after 14 days by micromethod; assay type: functional; details: 6509/96, 336 h; outline: as §1
[7] = tested on: Mycobacterium tuberculosis; test: Antimycobacterial activity against Mycobacterium tuberculosis CNCTC My 331/88 after 14 days by micromethod; assay type: functional; details: CNCTC My 331/88, 336 h; outline: as §2
Mycobacterium kansasii [8] = test: Antimycobacterial activity against Mycobacterium kansasii 6509/96 after 7 days by micromethod; assay type: functional; details: 6509/96, 168 h; outline: as §1
[9] = tested on: Mycobacterium tuberculosis; test: Antimycobacterial activity against Mycobacterium tuberculosis CNCTC My 331/88 after 21 days by micromethod; assay type: functional; details: CNCTC My 331/88, 504 h; outline: as §2
Mycobacterium avium [10] = test: Antimycobacterial activity against Mycobacterium avium CNCTC My 330/88 after 21 days by micromethod; assay type: functional; details: CNCTC My 330/88, 504 h; outline: as §2
Tetranychus urticae [11] = test: Insecticidal activity against glasshouse red spider mite larvae; assay type: functional, organism-based
Tetranychus urticae [12] = test: Insecticidal activity against glasshouse red spider mite egg; assay type: functional

Compound | GI50 (L929) | MIC (Mycobacterium kansasii [1]) | MIC (Mycobacterium avium [2]) | GI50 (K562) | MIC (Mycobacterium kansasii [3]) | MIC (Mycobacterium kansasii [4]) | MIC (Mycobacterium kansasii [5]) | CC50 (HeLa) | MIC (Mycobacterium kansasii [6]) | MIC [7] | MIC (Mycobacterium kansasii [8]) | MIC [9] | MIC (Mycobacterium avium [10]) | Activity (Tetranychus urticae [11]) | Activity (Tetranychus urticae [12])
O=[N+]([O-])c1cc(CSc2nc3ccccc3o2)cc([N+](=O)[O-])c1 | 22.4 µg/mL (≈ 67.6 µM) | 2 µM (≈ 0.663 µg/mL) | > 16 µM | 9.2 µg/mL (≈ 27.8 µM) | 8 µM (≈ 2.65 µg/mL) | 4 µM (≈ 1.33 µg/mL) | 4 µM (≈ 1.33 µg/mL) | > 50 µg/mL | 8 µM (≈ 2.65 µg/mL) | 8 µM (≈ 2.65 µg/mL) | 4 µM (≈ 1.33 µg/mL) | 8 µM (≈ 2.65 µg/mL) | > 32 µM | – | –
Clc1ccc(CSc2nc3ccccc3o2)cc1 | – | 32 µM (≈ 8.82 µg/mL) | 62 µM (≈ 17.1 µg/mL) | – | 125 µM (≈ 34.5 µg/mL) | 125 µM (≈ 34.5 µg/mL) | 62 µM (≈ 17.1 µg/mL) | – | 62 µM (≈ 17.1 µg/mL) | 250 µM (≈ 68.9 µg/mL) | 32 µM (≈ 8.82 µg/mL) | > 500 µM | 62 µM (≈ 17.1 µg/mL) | Active | Active
O=[N+]([O-])c1ccc(CSc2nc3ccccc3o2)c([N+](=O)[O-])c1 | > 50 µg/mL | 4 µM (≈ 1.33 µg/mL) | > 16 µM | 10.4 µg/mL (≈ 31.4 µM) | 8 µM (≈ 2.65 µg/mL) | 4 µM (≈ 1.33 µg/mL) | 4 µM (≈ 1.33 µg/mL) | 45.1 µg/mL (≈ 136 µM) | 8 µM (≈ 2.65 µg/mL) | 8 µM (≈ 2.65 µg/mL) | 4 µM (≈ 1.33 µg/mL) | 8 µM (≈ 2.65 µg/mL) | > 32 µM | – | –
NC(=S)c1ccc(CSc2nc3ccccc3o2)cc1 | 23.8 µg/mL (≈ 79.2 µM) | 8 µM (≈ 2.4 µg/mL) | 32 µM (≈ 9.61 µg/mL) | 9.4 µg/mL (≈ 31.3 µM) | 16 µM (≈ 4.81 µg/mL) | 16 µM (≈ 4.81 µg/mL) | 16 µM (≈ 4.81 µg/mL) | 23.6 µg/mL (≈ 78.6 µM) | 16 µM (≈ 4.81 µg/mL) | 8 µM (≈ 2.4 µg/mL) | 8 µM (≈ 2.4 µg/mL) | 16 µM (≈ 4.81 µg/mL) | 32 µM (≈ 9.61 µg/mL) | – | –
NC(=S)c1cccc(CSc2nc3ccccc3o2)c1 | 17.3 µg/mL (≈ 57.6 µM) | 8 µM (≈ 2.4 µg/mL) | 62 µM (≈ 18.6 µg/mL) | 5.5 µg/mL (≈ 18.3 µM) | 32 µM (≈ 9.61 µg/mL) | 32 µM (≈ 9.61 µg/mL) | 32 µM (≈ 9.61 µg/mL) | 21.6 µg/mL (≈ 71.9 µM) | 32 µM (≈ 9.61 µg/mL) | 8 µM (≈ 2.4 µg/mL) | 8 µM (≈ 2.4 µg/mL) | 16 µM (≈ 4.81 µg/mL) | 62 µM (≈ 18.6 µg/mL) | – | –
Fc1ccc(CSc2nc3ccccc3o2)cc1 | – | 32 µM (≈ 8.3 µg/mL) | 62 µM (≈ 16.1 µg/mL) | – | 125 µM (≈ 32.4 µg/mL) | 125 µM (≈ 32.4 µg/mL) | 62 µM (≈ 16.1 µg/mL) | – | 62 µM (≈ 16.1 µg/mL) | 250 µM (≈ 64.8 µg/mL) | 62 µM (≈ 16.1 µg/mL) | 500 µM (≈ 130 µg/mL) | 62 µM (≈ 16.1 µg/mL) | – | –
COc1cccc(CSc2nc3ccccc3o2)c1 | – | 32 µM (≈ 8.68 µg/mL) | 32 µM (≈ 8.68 µg/mL) | – | 62 µM (≈ 16.8 µg/mL) | 62 µM (≈ 16.8 µg/mL) | 32 µM (≈ 8.68 µg/mL) | – | 32 µM (≈ 8.68 µg/mL) | 125 µM (≈ 33.9 µg/mL) | 32 µM (≈ 8.68 µg/mL) | 250 µM (≈ 67.8 µg/mL) | 32 µM (≈ 8.68 µg/mL) | – | –
Fc1cccc(CSc2nc3ccccc3o2)c1 | – | 32 µM (≈ 8.3 µg/mL) | 32 µM (≈ 8.3 µg/mL) | – | 62 µM (≈ 16.1 µg/mL) | 125 µM (≈ 32.4 µg/mL) | 62 µM (≈ 16.1 µg/mL) | – | 32 µM (≈ 8.3 µg/mL) | 62 µM (≈ 16.1 µg/mL) | 32 µM (≈ 8.3 µg/mL) | 125 µM (≈ 32.4 µg/mL) | 32 µM (≈ 8.3 µg/mL) | – | –
Brc1cccc(CSc2nc3ccccc3o2)c1 | – | 32 µM (≈ 10.2 µg/mL) | 32 µM (≈ 10.2 µg/mL) | – | 62 µM (≈ 19.9 µg/mL) | 62 µM (≈ 19.9 µg/mL) | 32 µM (≈ 10.2 µg/mL) | – | 32 µM (≈ 10.2 µg/mL) | 125 µM (≈ 40 µg/mL) | 32 µM (≈ 10.2 µg/mL) | 250 µM (≈ 80.1 µg/mL) | 32 µM (≈ 10.2 µg/mL) | – | –
Brc1ccc(CSc2nc3ccccc3o2)cc1 | – | 32 µM (≈ 10.2 µg/mL) | 32 µM (≈ 10.2 µg/mL) | – | 125 µM (≈ 40 µg/mL) | > 62 µM | 62 µM (≈ 19.9 µg/mL) | – | 62 µM (≈ 19.9 µg/mL) | > 62 µM | 32 µM (≈ 10.2 µg/mL) | > 125 µM | 62 µM (≈ 19.9 µg/mL) | – | –
